Rows were chosen to be rich in hits. Some 0.64% of all compounds tested hit in one or more screens of this group.
TNF death inh = inhibitors of TNF-alpha triggered necroptosis, primary screen, cell-based, Jurkat FADD-/-, single concentration; Jurkat FADD-/- TNF necroptosis rescue, ATP luminescence, 24 h; 0 = TNF only, 100 = no-TNF cells; activation (protection from cell death), % at 10 µM; actives 0.068% (n = 220,000);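 active = activation, meaning protection from cell death, of at least 50% relative to plate controls; inactive = activation below 50%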;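 note: necroptosis triggered by 40 ng/mL TNF-alpha added together with compound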
Rad51 HR inh = human RAD51 strand exchange inhibitors, primary screen, biochemical, fluorescence; AID 1385, 2008; hRad51 DNA strand exchange, fluorescence dequenching; inhibition, % at 10 µM; actives 0.085% (n = 200,000);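 active = inhibition above 40% at the single screening dose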
Target sequence (Q06609 whole entry, looked up): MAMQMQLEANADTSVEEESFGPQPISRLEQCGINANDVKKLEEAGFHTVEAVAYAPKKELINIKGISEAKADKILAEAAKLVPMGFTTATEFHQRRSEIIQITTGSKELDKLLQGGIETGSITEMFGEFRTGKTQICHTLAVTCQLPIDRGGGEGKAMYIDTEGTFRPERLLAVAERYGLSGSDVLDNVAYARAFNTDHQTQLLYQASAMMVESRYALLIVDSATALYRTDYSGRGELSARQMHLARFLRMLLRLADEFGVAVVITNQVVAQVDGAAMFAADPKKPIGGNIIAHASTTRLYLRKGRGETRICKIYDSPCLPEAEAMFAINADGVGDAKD
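Material: hRad51 filaments on single-stranded DNA; Reagent: Donor/quencher-labelled 47-bp dsDNA substrate; Compound: 10 µM final, single point; Schedule: 37 °C 15-min filament assembly, 30-min compound preincubation, 15-min exchange; Technique: FRET fluorescence, excitation 485 nm, emission 520 nm; Benchmarks: control wells and blank wells on each plate.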
sdo1 growth = growth rescue of sdo1-depleted yeast, primary screen, S. cerevisiae, bone marrow failure model | AID 817, 2007 | actives 0.21% (n = 140,000) | z-score at 10 µM | S. cerevisiae sdo1-depleted JHY4D growth rescue, OD600 30 h; hits give high values; pdr5 snq2 efflux-pump mutant strain;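 active = z-score above 3 at both the 24 hr and the 30 hr optical density reads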
L929 necroptosis = inhibitors of zVAD-triggered necroptosis, primary screen, L929 cells | viability rescue, % at 10 µM | L929 zVAD necroptosis rescue, ATP luminescence, 24 h; with zVAD 60 µM | actives 0.38% (n = 220,000) | AID 1377, 2008;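 active = activation, scaled between plate controls, above about 75%, limit read from the data; inactive = activation under that limit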
sdo1 rescue conf = SDO1-depleted yeast growth rescue, concentration-response, diseases of bone marrow failure, JHY4D, OD600; actives 44% (n = 440); S. cerevisiae JHY4D (SDO1-depleted) growth rescue, 30 h; hits give high values; efflux-deficient strain, SNQ2 and PDR5 mutated; shares compounds with sdo1 growth; AID 949, 2007; OD recovery (test concentration not listed);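 active = yeast growth recovered at 30 hours, either rising with dose fitted slope above 0.001 or with average optical density gain above 0.07, some results past the limit were not filed as active; inactive = growth falling with dose or no effect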
Of the large screens only hits and unclear results are named; the others gave an inactive call (follow-up assays come after a bar, where shown); ! = not confirmed by another sample.

Cc1ccc(CO/N=C\Cc2snc(Sc3ncc(C(F)(F)F)cc3Cl)c2C#N)cc1	sdo1 growth 3.71 | sdo1 rescue conf inactive
COc1ccc(NC(=O)c2ccc(-n3cccn3)nc2)cc1	none | sdo1 rescue conf inactive
COC(=O)c1cc(OC)c(OC)cc1NC(=S)N1CCCCC1	none
O=C(C1=C(O)C(=O)N(CCc2ccccc2)C1c1cccnc1)c1ccco1 (stereo not drawn)	none
CNC(=O)c1c(NC(=O)c2nc3ccccc3s2)sc2c1CCC2	none | sdo1 rescue conf inactive
O=C(NCCN1CCCC1)c1ccc(CS(=O)(=O)c2c(Cl)cccc2Cl)o1	none
CCOC(=O)c1cnn(Cc2ccccc2)c1N	sdo1 growth 6.14 | sdo1 rescue conf inactive
C=CCn1c(=NC(=O)c2cc(-c3cccs3)nc3ccccc23)sc2cc(S(N)(=O)=O)ccc21	none
COCCn1c(SCC(=O)Nc2sc(C)c(C)c2C#N)nnc1-c1ccc(OC)cc1	none
COCCNC(=O)C(=O)NCC1OCCN1C(=O)c1ccc(Cl)cc1 (stereo not drawn)	sdo1 growth 11.1 | sdo1 rescue conf inactive
CCOCCOC(=O)C(C)Oc1ccc(Oc2nc(Cl)ccc2Cl)cc1 (stereo not drawn)	none (no result: sdo1 growth)
COc1ccc(NC(=O)CSc2nccc(C)n2)cc1	none | sdo1 rescue conf inactive
CCOC(=O)[C@@H]1C(c2c(OC)cc(OC)cc2OC)=NO[C@@H]1C(=O)OCC	sdo1 growth 5.96 | sdo1 rescue conf 0.0709
COC(=O)c1c(NC(=O)c2nc3ccccc3s2)sc2c1CCN(C(C)=O)C2	none
CCN(C(=S)Nc1cc(S(=O)(=O)N2CCOCC2)ccc1Cl)c1cccc2ccccc12	none
Cn1c(CNC(=O)c2ccc(Cl)c(Cl)c2)nnc1SCC(=O)Nc1sc2c(c1C#N)CCCC2	sdo1 growth 4.73 | sdo1 rescue conf inactive
O=C(NCc1ccco1)c1ccc(Br)c(S(=O)(=O)N2CCCCC2)c1	sdo1 growth 4.66 | sdo1 rescue conf 0.0718
COc1ccc(NC(=O)CSc2nc(N3CCCCC3)nc(N3CCCCC3)n2)cc1	none | sdo1 rescue conf 0.0844
Cc1nn(CC(O)CN2c3ccccc3Sc3ccccc32)c(C)c1Br (stereo not drawn)	sdo1 growth 4.54 | sdo1 rescue conf inactive
COc1ccccc1OCC(=O)NNC(=O)c1ccoc1C	sdo1 growth 5.12 | sdo1 rescue conf inactive
COc1ccccc1C(=O)COC(=O)c1ccccc1OCC(=O)Nc1ccc(SC(F)F)cc1	none
COc1ccc(OCC(=O)Nc2cccc(NC(=O)COc3ccc(OC)cc3)n2)cc1	sdo1 growth 3.08 | sdo1 rescue conf inactive
COCCn1c(=NC(=O)c2cc(-c3cccs3)nc3ccccc23)sc2cc(S(N)(=O)=O)ccc21	sdo1 growth 9.37 | sdo1 rescue conf 0.0713
Cc1ccc(/C(O)=C2\C(=O)C(=O)N(CC(C)O)C2c2cccc(F)c2)cc1 (stereo not drawn)	none | sdo1 rescue conf inactive
COC(CNC(=O)C(=O)NCC1OCCN1C(=O)c1ccc(Cl)cc1)OC (stereo not drawn)	none
O=C(/C=C/c1cccc(OCc2ccccc2)c1)c1cccnc1	none
Cn1cnnc1SCC(=O)c1ccc(O)c(O)c1	none (no result: sdo1 growth)
Cc1c(-c2ccccc2)[n+](=O)c2c(n1[O-])CCCCC2	none
O=C(CC12CC3CC(CC(C3)C1)C2)NCC(=O)N1CCCC1	sdo1 growth 3.97 | sdo1 rescue conf inactive
CNC(=O)COC(=O)c1cc(F)c(F)cc1Cl	none
Cn1c2c(c(O)c(-c3ccccc3)c1=O)C(=O)CC(C)(C)C2	none
CC(C)CC(NC(=O)COc1ccccc1)C(=O)O (stereo not drawn)	none (no result: Rad51 HR inh)
Cc1ccc(CNC(=O)CCCn2c(=O)[nH]c3ccccc3c2=O)cc1	sdo1 growth 8.92 | sdo1 rescue conf inactive
CCOC(=O)c1sc(=S)n(-c2ccccc2)c1N	sdo1 growth 4.04 | sdo1 rescue conf inactive
CC(C)(C)c1cc(C(=O)N/N=C/c2ccco2)n[nH]1	sdo1 growth 9.95 | sdo1 rescue conf 0.0712
CCOc1ccc(CCN2C(=O)C3C4C=CC(C4)C3C2=O)cc1OCC (stereo not drawn)	none | sdo1 rescue conf inactive
COc1ccc(NC(=O)C2CCCCN2S(=O)(=O)c2ccc(F)cc2)cc1 (stereo not drawn)	none | sdo1 rescue conf inactive
Cc1nn(-c2ccccc2)c(C)c1C(=O)OCC(=O)N1c2ccccc2NC(=O)C1(C)C	sdo1 growth 14.2 | sdo1 rescue conf inactive
CCC1=C(OC(=O)N(CC)CC)N2C(=O)OC(=NCCOC)[C@]2(Cc2ccccc2)[C@H]2C1=CC[C@H]1C(=O)N(C)C(=O)[C@H]12	none (no result: sdo1 growth)
COc1ccccc1OCc1ccc(C(=O)NCCN(C)C)o1	none | sdo1 rescue conf 0.0968
CCOc1ccc(C(C)=O)cc1N1C(=O)C2C3C=CC(C3)C2C1=O (stereo not drawn)	none
CS(=O)(=O)N1CCCC(C(=O)NC2CCCCCCC2)C1 (stereo not drawn)	none
COc1ccc(C(=O)OCC(=O)Nc2cc(C)c(C)cc2[N+](=O)[O-])cc1	none | sdo1 rescue conf inactive
CCN1CCCC1CNC(=O)CCNC(=O)c1cc(OC)c(OC)c(OC)c1 (stereo not drawn)	sdo1 growth 3.29 | sdo1 rescue conf 0.0829
COC(=O)c1cc(C#N)c(N(C)Cc2ccccc2)nc1C	none
CCC(=O)N1c2ccc(C)cc2C2=NNC(=S)NC21O (stereo not drawn)	none
Cc1cc(NC(=O)CSc2nc3c(c(-c4cccnc4)c2C#N)CCC3)no1	none | sdo1 rescue conf inactive
COc1ccc(NC(=O)c2ccc(-n3cccn3)nc2)c(OC)c1	none
Cn1c(N)c(C(=O)COC(=O)C2(c3cccc(F)c3)CCCC2)c(=O)n(C)c1=O	none
O=C(CCCN1C(=O)c2ccccc2C1=O)NCC1CCCO1 (stereo not drawn)	none | sdo1 rescue conf inactive
COc1ccc(OC)c(C2=NOC(C(=O)NCc3ccco3)C2)c1 (stereo not drawn)	sdo1 growth 7.63 | sdo1 rescue conf inactive
COc1ccc(CC(=O)NNS(=O)(=O)c2ccc(F)cc2)cc1OC	none (no result: sdo1 growth)
O=C(OC(c1ccccc1)c1nccc2ccccc12)c1cc([N+](=O)[O-])cc([N+](=O)[O-])c1 (stereo not drawn)	none
Cc1ccccc1S(=O)(=O)c1c(C)cc(C)n(CC(C)C)c1=O	sdo1 growth 5.52 | sdo1 rescue conf 0.105
COC(=O)c1cc(OC)c(OC)cc1NC(=S)N1CCN(C)CC1	sdo1 growth 3.13! | sdo1 rescue conf inactive
O=C(O)c1cccc(NC(=O)c2ccc3c(c2)C(=O)N(CC2CCCO2)C3=O)c1 (stereo not drawn)	none
NS(=O)(=O)c1ccc(NC(=O)CSC2=NC(=O)C(c3ccccc3)C(=O)N2)cc1 (stereo not drawn)	sdo1 growth 8.68 | sdo1 rescue conf inactive
CCOCCOC(=O)C(C)Oc1ccc(Oc2ncc(Cl)cc2Cl)cc1 (stereo not drawn)	sdo1 growth 6.93 | sdo1 rescue conf 0.106
CCOC(=O)c1nsnc1NCCSC(=N)N	sdo1 growth 6.18 | sdo1 rescue conf 0.0942

Screens deposited in PubChem BioAssay by several laboratories.
